Measurements: ChEMBL document CHEMBL1143838, “Candida albicans and Candida dubliniensis respond differently to echinocandin antifungal agents in vitro” (2007)
Values after ≈ are worked out from the molar mass of the structure shown. *1 amine or outer side, *2 acyl side, *3 side chain or, on linkers, in order; H or OH if unused. Where a SMILES comes first, the peptide text is derived from it. Bridges are numbered along the chain shown (N, C = ends). [ ]: non-standard residue; d: D form. The star is where a group is joined. pTerphenylCO(4''-OnC5H11) = CCCCCOc1ccc(-c2ccc(-c3ccc(C(=O)*)cc3)cc2)cc1; Orn(4R-OH,5R-OH) = O=C([C@H](C[C@@H](O)[C@@H](O)N[*:3])N[*:1])[*:2]; hTyr(3S-OH,4S-OH) = N[C@H](C(=O)O)[C@H](O)[C@@H](O)c1ccc(O)cc1; Pro(3S-OH,4S-Me) = C[C@H]1CN[C@H](C(=O)O)[C@H]1O; Hyp = O=C(O)[C@@H]1C[C@@H](O)CN1

How the values were obtained:
Format in all cases: functional
Candida albicans [1] = assay: Antifungal activity against Candida albicans T25 after 24 hrs by EUCAST test
Summary of the method: (§1)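 EUCAST broth microdilution with aqueous doubling dilutions of drug. Inoculum grown overnight at 30°C in NGY, then added to MOPS-buffered RPMI 1640 with 2% glucose at an initial 10^5 yeasts/ml. Incubated 35°C for 24 h. MICs taken from triplicate spectrophotometric dose-response data as 50% and 80% growth-reduction endpoints.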

Candida dubliniensis [2] = assay: Antifungal activity against Candida dubliniensis ST after 24 hrs by EUCAST test
Summary of the method: (§2)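 Yeasts were grown overnight at 30°C in NGY, then inoculated at 10^5 yeasts/ml initial concentration into MOPS-buffered RPMI 1640 with 2% glucose containing aqueous doubling dilutions of drug. Plates were held at 35°C for 24 h. MICs came from triplicate spectrophotometric dose-response data at 50% and 80% growth-reduction endpoints. Trailing meant a >100-fold gap between these endpoints; paradoxical meant regrowth ≥5% above the curve minimum.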

Candida parapsilosis [3] = assay: Antifungal activity against Candida parapsilosis ATCC 22019 after 24 hrs by EUCAST test; conditions: Lodderomyces parapsilosis, ATCC 22019, 24 h; summary of the method: as §2
Candida albicans [4] = assay: Antifungal activity against Candida albicans SCS67023C after 24 hrs by CLSI M27-A test
Summary of the method: (§3)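 CLSI M27-A broth microdilution with aqueous doubling dilutions of drug. Inoculum grown overnight at 30°C in NGY medium, then added to MOPS-buffered RPMI 1640 at an initial 10^3 yeasts/ml. Incubated 35°C for 24 h. MIC read visually as the lowest concentration giving a marked decrease in visible growth; paradoxical or trailing growth noted.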

Candida dubliniensis [5] = assay: Antifungal activity against Candida dubliniensis B71507 after 24 hrs by EUCAST test; summary of the method: as §2
Candida albicans [6] = assay: Antifungal activity against Candida albicans Y109 after 24 hrs by CLSI M27-A test; summary of the method: as §3
Candida albicans [7] = assay: Antifungal activity against Candida albicans JIMS132203 after 24 hrs by EUCAST test; summary of the method: as §1
Candida albicans [8] = assay: Antifungal activity against Candida albicans B06-341 after 24 hrs by CLSI M27-A test; summary of the method: as §3
Candida dubliniensis [9] = assay: Antifungal activity against Candida dubliniensis SCS59662 after 24 hrs by CLSI M27-A test
Summary of the method: (§4)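 Broth microdilution with echinocandins as aqueous doubling dilutions. Yeasts were grown overnight at 30°C in NGY and seeded at 10^3 yeasts/ml initial concentration in MOPS-buffered RPMI 1640, then incubated at 35°C for 24 h. The MIC was read visually as the lowest concentration giving a marked decrease in visible growth; paradoxical or trailing growth was noted.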

Candida albicans [10] = assay: Antifungal activity against Candida albicans AM2003/0083 after 24 hrs by EUCAST test; summary of the method: as §1
Candida albicans [11] = assay: Antifungal activity against Candida albicans SCS68858 after 24 hrs by CLSI M27-A test; summary of the method: as §3
Candida dubliniensis [12] = assay: Antifungal activity against Candida dubliniensis Leic952 after 24 hrs by CLSI M27-A test; summary of the method: as §4
Candida albicans [13] = assay: Antifungal activity against Candida albicans B06-341 after 24 hrs by EUCAST test; summary of the method: as §1
Candida dubliniensis [14] = assay: Antifungal activity against Candida dubliniensis AMCC after 24 hrs by CLSI M27-A test; summary of the method: as §3
Candida dubliniensis [15] = assay: Antifungal activity against Candida dubliniensis SCS59662 after 24 hrs by EUCAST test; summary of the method: as §2
Candida albicans [16] = assay: Antifungal activity against Candida albicans NR3 after 24 hrs by CLSI M27-A test; summary of the method: as §3
Candida albicans [17] = assay: Antifungal activity against Candida albicans SC5314 after 24 hrs by EUCAST test; conditions: SC5314, 24 h; summary of the method: as §1
Candida albicans [18] = assay: Antifungal activity against Candida albicans JIMS132203 after 24 hrs by CLSI M27-A test; summary of the method: as §3
Candida albicans [19] = assay: Antifungal activity against Candida albicans CAI4RI after 24 hrs by CLSI M27-A test; summary of the method: as §3
Candida albicans [20] = assay: Antifungal activity against Candida albicans SCS68858 after 24 hrs by EUCAST test; summary of the method: as §1
Candida albicans [21] = assay: Antifungal activity against Candida albicans SCS140136P after 24 hrs by EUCAST test; summary of the method: as §1
Candida dubliniensis [22] = assay: Antifungal activity against Candida dubliniensis 910Aa after 24 hrs by CLSI M27-A test; summary of the method: as §3
Candida dubliniensis [23] = assay: Antifungal activity against Candida dubliniensis SCS65875C after 24 hrs by CLSI M27-A test; summary of the method: as §4
Candida albicans [24] = assay: Antifungal activity against Candida albicans JIMS146204 after 24 hrs by CLSI M27-A test; summary of the method: as §3
Candida dubliniensis [25] = assay: Antifungal activity against Candida dubliniensis 910Aa after 24 hrs by EUCAST test; summary of the method: as §1
Candida dubliniensis [26] = assay: Antifungal activity against Candida dubliniensis 75/043 after 24 hrs by CLSI M27-A test; summary of the method: as §3
Candida albicans [27] = assay: Antifungal activity against Candida albicans NR4 after 24 hrs by EUCAST test; summary of the method: as §1
Candida dubliniensis [28] = assay: Antifungal activity against Candida dubliniensis 90/033 after 24 hrs by EUCAST test; summary of the method: as §1
Candida parapsilosis [29] = assay: Antifungal activity against Candida parapsilosis ATCC 22019 after 24 hrs by CLSI M27-A test; conditions: Lodderomyces parapsilosis, ATCC 22019, 24 h; summary of the method: as §4
Candida albicans [30] = assay: Antifungal activity against Candida albicans JIMS101103 after 24 hrs by EUCAST test; summary of the method: as §1
Candida dubliniensis [31] = assay: Antifungal activity against Candida dubliniensis SCS17154969-1 after 24 hrs by CLSI M27-A test; summary of the method: as §4
Candida dubliniensis [32] = assay: Antifungal activity against Candida dubliniensis IK after 24 hrs by CLSI M27-A test; summary of the method: as §4
Candida dubliniensis [33] = assay: Antifungal activity against Candida dubliniensis SCSBB417709 after 24 hrs by CLSI M27-A test; summary of the method: as §4
Candida albicans [34] = assay: Antifungal activity against Candida albicans T28 after 24 hrs by EUCAST test; summary of the method: as §1
Candida dubliniensis [35] = assay: Antifungal activity against Candida dubliniensis SCS65875C after 24 hrs by EUCAST test; summary of the method: as §2
Candida albicans [36] = assay: Antifungal activity against Candida albicans T25 after 24 hrs by CLSI M27-A test; summary of the method: as §3
Candida dubliniensis [37] = assay: Antifungal activity against Candida dubliniensis KR after 24 hrs by EUCAST test; summary of the method: as §2
Candida albicans [38] = assay: Antifungal activity against Candida albicans HK04M102095 after 24 hrs by CLSI M27-A test; summary of the method: as §3
Candida dubliniensis [39] = assay: Antifungal activity against Candida dubliniensis SCSBB417709 after 24 hrs by EUCAST test; summary of the method: as §2
Candida dubliniensis [40] = assay: Antifungal activity against Candida dubliniensis J930936 after 24 hrs by CLSI M27-A test; summary of the method: as §4
Candida albicans [41] = assay: Antifungal activity against Candida albicans T32 after 24 hrs by CLSI M27-A test; summary of the method: as §3
Candida albicans [42] = assay: Antifungal activity against Candida albicans NR4 after 24 hrs by CLSI M27-A test; summary of the method: as §3
Candida dubliniensis [43] = assay: Antifungal activity against Candida dubliniensis FS after 24 hrs by EUCAST test; summary of the method: as §2
Candida dubliniensis [44] = assay: Antifungal activity against Candida dubliniensis Leic875 after 24 hrs by CLSI M27-A test; summary of the method: as §4
Candida dubliniensis [45] = assay: Antifungal activity against Candida dubliniensis J931021 after 24 hrs by EUCAST test; summary of the method: as §2
Candida dubliniensis [46] = assay: Antifungal activity against Candida dubliniensis FS after 24 hrs by CLSI M27-A test; summary of the method: as §4
Candida dubliniensis [47] = assay: Antifungal activity against Candida dubliniensis IK after 24 hrs by EUCAST test; summary of the method: as §2

Which results are given for CCCCCOc1ccc(-c2ccc(-c3ccc(C(=O)N[C@H]4C[C@@H](O)[C@@H](O)NC(=O)[C@@H]5[C@@H](O)[C@@H](C)CN5C(=O)[C@H]([C@@H](C)O)NC(=O)[C@H]([C@H](O)[C@@H](O)c5ccc(O)cc5)NC(=O)[C@@H]5C[C@@H](O)CN5C(=O)[C@H]([C@@H](C)O)NC4=O)cc3)cc2)cc1 [ANIDULAFUNGIN] ({pTerphenylCO(4''-OnC5H11)}-[Orn(4R-OH,5R-OH)]T[Hyp][hTyr(3S-OH,4S-OH)]T[Pro(3S-OH,4S-Me)]; lactam 1-C)?
MIC50 (Candida albicans [1]): 0.5 µg/mL (≈ 0.438 µM); MIC50 (Candida dubliniensis [2]): ≤ 0.032 µg/mL; MIC50 (Candida parapsilosis [3]): 0.5 µg/mL (≈ 0.438 µM); MIC50 (Candida albicans [4]): ≤ 0.032 µg/mL; MIC50 (Candida dubliniensis [5]): 0.25 µg/mL (≈ 0.219 µM); MIC50 (Candida albicans [6]): 0.25 µg/mL (≈ 0.219 µM); MIC50 (Candida albicans [7]): ≤ 0.032 µg/mL; MIC50 (Candida albicans [8]): 0.13 µg/mL (≈ 0.114 µM); MIC50 (Candida dubliniensis [9]): ≤ 0.032 µg/mL; MIC50 (Candida albicans [10]): ≤ 0.032 µg/mL; MIC50 (Candida albicans [11]): ≤ 0.032 µg/mL; MIC50 (Candida dubliniensis [12]): ≤ 0.032 µg/mL; MIC50 (Candida albicans [13]): 0.13 µg/mL (≈ 0.114 µM); MIC50 (Candida dubliniensis [14]): ≤ 0.032 µg/mL; MIC50 (Candida dubliniensis [15]): ≤ 0.032 µg/mL; MIC50 (Candida albicans [16]): 1 µg/mL (≈ 0.877 µM); MIC50 (Candida albicans [17]): ≤ 0.032 µg/mL; MIC50 (Candida albicans [18]): ≤ 0.032 µg/mL; MIC50 (Candida albicans [19]): 0.5 µg/mL (≈ 0.438 µM); MIC50 (Candida albicans [20]): ≤ 0.032 µg/mL; MIC50 (Candida albicans [21]): ≤ 0.032 µg/mL; MIC50 (Candida dubliniensis [22]): ≤ 0.032 µg/mL; MIC50 (Candida dubliniensis [23]): ≤ 0.032 µg/mL; MIC50 (Candida albicans [24]): ≤ 0.032 µg/mL; MIC50 (Candida dubliniensis [25]): ≤ 0.032 µg/mL; MIC50 (Candida dubliniensis [26]): ≤ 0.032 µg/mL; MIC50 (Candida albicans [27]): 0.13 µg/mL (≈ 0.114 µM); MIC50 (Candida dubliniensis [28]): 8 µg/mL (≈ 7.02 µM); MIC50 (Candida parapsilosis [29]): 0.5 µg/mL (≈ 0.438 µM); MIC50 (Candida albicans [30]): ≤ 0.032 µg/mL; MIC50 (Candida dubliniensis [31]): ≤ 0.032 µg/mL; MIC50 (Candida dubliniensis [32]): ≤ 0.032 µg/mL; MIC50 (Candida dubliniensis [33]): ≤ 0.032 µg/mL; MIC50 (Candida albicans [34]): ≤ 0.032 µg/mL; MIC50 (Candida dubliniensis [35]): ≤ 0.032 µg/mL; MIC50 (Candida albicans [36]): 1 µg/mL (≈ 0.877 µM); MIC50 (Candida dubliniensis [37]): ≤ 0.032 µg/mL; MIC50 (Candida albicans [38]): ≤ 0.032 µg/mL; MIC50 (Candida dubliniensis [39]): ≤ 0.032 µg/mL; MIC50 (Candida dubliniensis [40]): ≤ 0.032 µg/mL; MIC50 (Candida albicans [41]): ≤ 0.032 µg/mL; MIC50 (Candida albicans [42]): 0.25 µg/mL (≈ 0.219 µM); MIC50 (Candida dubliniensis [43]): 4 µg/mL (≈ 3.51 µM); MIC50 (Candida dubliniensis [44]): ≤ 0.032 µg/mL; MIC50 (Candida dubliniensis [45]): 16 µg/mL (≈ 14 µM); MIC50 (Candida dubliniensis [46]): ≤ 0.032 µg/mL; MIC50 (Candida dubliniensis [47]): ≤ 0.032 µg/mL
